Data as given in ChEMBL document CHEMBL5131497, “Design, Synthesis, and Characterization of TNP-2198, a Dual-Targeted Rifamycin-Nitroimidazole Conjugate with Potent Activity against Microaerophilic and Anaerobic Bacterial Pathogens” (J Med Chem, 2022).
≈ marks a conversion by molar mass, not a printed value.

What was measured:
Type in all cases: functional
Helicobacter pylori [1] = experiment: Antibacterial activity against Helicobacter pylori ATCC 700392
In short: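 Agar dilution per CLSI. Wild-type H. pylori ATCC 700392 (CB1531). Drugs prepared from 100× stocks as 2-fold dilutions in Mueller–Hinton agar with aged (≥2 weeks) sheep blood (5% v/v). Combinations were at 1:1 molar ratio. MIC read after 5 days at 35 °C under microaerobic atmosphere from a campylobacter gas-generating system.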

Clostridioides difficile [2] = experiment: Antibacterial activity against Clostridioides difficile ATCC 9689
Staphylococcus aureus = experiment: Antibacterial activity against Staphylococcus aureus ATCC 29213
Prevotella disiens = experiment: Antibacterial activity against Prevotella disiens MMX 3457
Bacteroides uniformis = experiment: Antibacterial activity against Bacteroides uniformis MMX 1277
[3] = test system: Bacteroides thetaiotaomicron; experiment: Antibacterial activity against metronidazole-resistant Bacteroides thetaiotaomicron MMX 3409
Bacteroides fragilis = experiment: Antibacterial activity against metronidazole-resistant Bacteroides fragilis MMX 3387
Campylobacter gracilis = experiment: Antibacterial activity against Bacteroides gracilis ATCC 33236 MMX 1270
Phocaeicola vulgatus = experiment: Antibacterial activity against Bacteroides vulgatus MMX 8348
Clostridioides difficile [4] = experiment: Antibacterial activity against rifampicin-resistant Clostridium difficile MMX 3587
Peptostreptococcus sp. = experiment: Antibacterial activity against Peptostreptococcus magnus ATCC 14956
Helicobacter pylori [5] = experiment: Antibacterial activity against Helicobacter pylori infected in C57/BL6 mouse assessed as bacterial load in stomach at 1 mg/kg administered twice daily via oral gavage starting from 7 days post inoculation and administered for 7 days in presence of 10 mg/kg clarithromycin and 20 mg/kg amoxicillin (reference value: 5.25 log10CFU); conditions: time 7 day
Helicobacter pylori [6] = experiment: Antibacterial activity against metronidazole-resistant Helicobacter pylori CB1573 harboring rdxAR16S mutant at 1:1 compound to metronidazole molar ratio measured after 5 days in presence of metronidazole by agar dilution method; conditions: CB1573, 120 h, time 5 day
In short: (§1)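 Agar dilution per CLSI. Wild-type ATCC 700392 (CB1531) and its derivatives carry defined resistance determinants. Drugs, alone or in 1:1 molar mixtures, were diluted 2-fold from 100× stocks into Mueller–Hinton agar with aged (≥2 weeks) sheep blood (5% v/v). MIC read after 5 days at 35 °C under microaerobic conditions from a campylobacter gas-generating system.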

Helicobacter pylori [7] = experiment: Antibacterial activity against rifampicin-resistant Helicobacter pylori CB1902 harboring rpoBV149F mutant at 1:1 compound to metronidazole molar ratio measured after 5 days in presence of metronidazole by agar dilution method; conditions: CB1902, 120 h, time 5 day; in short: as §1
Helicobacter pylori [8] = experiment: Antibacterial activity against metronidazole/rifampicin-resistant Helicobacter pylori CB1771 harboring rpoBL525I/D530N/rdxAE75stop mutant measured after 5 days by agar dilution method; conditions: CB1771, 120 h, time 5 day; in short: as §1
Helicobacter pylori [9] = experiment: Antibacterial activity against metronidazole/rifampicin-resistant Helicobacter pylori CB1893 harboring rpoBL525I/D530N/rdxAR16S mutant at 1:1 compound to metronidazole molar ratio measured after 5 days in presence of metronidazole by agar dilution method; conditions: CB1893, 120 h, time 5 day; in short: as §1
Helicobacter pylori [10] = experiment: Antibacterial activity against metronidazole/rifampicin-resistant Helicobacter pylori CB1893 harboring rpoBL525I/D530N/rdxAR16S mutant measured after 5 days by agar dilution method; conditions: CB1893, 120 h, time 5 day; in short: as §1
Helicobacter pylori [11] = experiment: Antibacterial activity against metronidazole/rifampicin-resistant Helicobacter pylori CB1771 harboring rpoBL525I/D530N/rdxAE75stop mutant at 1:1 compound to metronidazole molar ratio measured after 5 days in presence of metronidazole by agar dilution method; conditions: CB1771, 120 h, time 5 day; in short: as §1
Helicobacter pylori [12] = experiment: Antibacterial activity against rifampicin-resistant Helicobacter pylori CB1903 harboring rpoBD530V mutant measured after 5 days by agar dilution method; conditions: CB1903, 120 h, time 5 day; in short: as §1
Helicobacter pylori [13] = experiment: Antibacterial activity against rifampicin-resistant Helicobacter pylori CB1903 harboring rpoBD530V mutant at 1:1 compound to metronidazole molar ratio measured after 5 days in presence of metronidazole by agar dilution method; conditions: CB1903, 120 h, time 5 day; in short: as §1
Helicobacter pylori [14] = experiment: Antibacterial activity against rifampicin-resistant Helicobacter pylori CB1614 harboring rpoBL525I/D530N mutant measured after 5 days by agar dilution method; conditions: CB1614, 120 h, time 5 day; in short: as §1
Helicobacter pylori [15] = experiment: Antibacterial activity against rifampicin-resistant Helicobacter pylori CB1614 harboring rpoBL525I/D530N at 1:1 compound to metronidazole molar ratio measured after 5 days in presence of metronidazole by agar dilution method; conditions: CB1614, 120 h, time 5 day; in short: as §1
Helicobacter pylori [16] = experiment: Antibacterial activity against rifampicin-resistant Helicobacter pylori CB1902 harboring rpoBV149F mutant measured after 5 days by agar dilution method; conditions: CB1902, 120 h, time 5 day; in short: as §1

MIC (Helicobacter pylori [1]) [µg/mL]	MIC (Clostridioides difficile [2]) [µg/mL]	MIC (Staphylococcus aureus) [µg/mL]	SMILES	also measured
0.004 (≈ 0.0041 µM)	0.001 (≈ 0.00102 µM)		CO[C@H]1/C=C/O[C@@]2(C)Oc3c(C)c(O)c4c(c3C2=O)C2=NC3(CCN(CC(=O)Nc5ncc([N+](=O)[O-])s5)CC3)NC2=C(NC(=O)/C(C)=C\C=C\[C@H](C)[C@H](O)[C@@H](C)[C@@H](O)[C@@H](C)[C@H](OC(C)=O)[C@@H]1C)C4=O	
0.03 (≈ 0.0309 µM)		0.03 (≈ 0.0309 µM)	CO[C@H]1/C=C/O[C@@]2(C)Oc3c(C)c(O)c4c(c3C2=O)C2=NC3(CCN(CC5(C)Cn6cc([N+](=O)[O-])nc6O5)CC3)NC2=C(NC(=O)/C(C)=C\C=C\[C@H](C)[C@H](O)[C@@H](C)[C@@H](O)[C@@H](C)[C@H](OC(C)=O)[C@@H]1C)C4=O (some centres undefined)	
1 (≈ 0.948 µM)	0.03 (≈ 0.0284 µM)	0.015 (≈ 0.0142 µM)	CO[C@H]1/C=C/O[C@@]2(C)Oc3c(C)c(O)c4c(O)c(c(N5CCN(c6ccc(OCC7(C)Cn8cc([N+](=O)[O-])nc8O7)cc6)CC5)c(O)c4c3C2=O)NC(=O)/C(C)=C\C=C\[C@H](C)[C@H](O)[C@@H](C)[C@@H](O)[C@@H](C)[C@H](OC(C)=O)[C@@H]1C (some centres undefined)	
4 (≈ 3.69 µM)		0.25 (≈ 0.231 µM)	CO[C@H]1/C=C/O[C@@]2(C)Oc3c(C)c(O)c4c(O)c(c(N5CCN(C(=O)c6ccc(OCC7(C)Cn8cc([N+](=O)[O-])nc8O7)cc6)CC5)c(O)c4c3C2=O)NC(=O)/C(C)=C\C=C\[C@H](C)[C@H](O)[C@@H](C)[C@@H](O)[C@@H](C)[C@H](OC(C)=O)[C@@H]1C (some centres undefined)	
0.03 (≈ 0.0278 µM)	0.001 (≈ 0.000927 µM)	0.03 (≈ 0.0278 µM)	CO[C@H]1/C=C/O[C@@]2(C)Oc3c(C)c(O)c4c(c3C2=O)C2=NC3(CCN(Cc5ccc(CO[C@@H]6COc7nc([N+](=O)[O-])cn7C6)cc5)CC3)NC2=C(NC(=O)/C(C)=C\C=C\[C@H](C)[C@H](O)[C@@H](C)[C@@H](O)[C@@H](C)[C@H](OC(C)=O)[C@@H]1C)C4=O	
			CCC[C@@H]1C[C@@H](C(=O)N[C@@H]([C@H]2O[C@H](SC)[C@H](O)[C@@H](O)[C@H]2O)[C@H](C)Cl)N(C)C1 [CLINDAMYCIN]	MIC (Prevotella disiens): 0.25 µg/mL (≈ 0.588 µM); MIC (Bacteroides uniformis): 0.25 µg/mL (≈ 0.588 µM); MIC [3]: > 64 µg/mL; MIC (Bacteroides fragilis): 2 µg/mL (≈ 4.71 µM); MIC (Campylobacter gracilis): 0.06 µg/mL (≈ 0.141 µM); MIC (Phocaeicola vulgatus): 0.25 µg/mL (≈ 0.588 µM); MIC (Clostridioides difficile [4]): 8 µg/mL (≈ 18.8 µM); MIC (Peptostreptococcus sp.): 1 µg/mL (≈ 2.35 µM)
			COc1ccc2[nH]c([S+]([O-])Cc3ncc(C)c(OC)c3C)nc2c1 (centres undefined) [OMEPRAZOLE]	Activity (Helicobacter pylori [5]): 1.7 log10CFU
2 (≈ 5.57 µM)	16 (≈ 44.5 µM)	> 32	O=[N+]([O-])c1cn2c(n1)OC[C@@H](OCc1ccc(OC(F)(F)F)cc1)C2 [PRETOMANID]	
0.002 (≈ 0.00213 µM)	0.001 (≈ 0.00106 µM)	0.004 (≈ 0.00425 µM)	CO[C@H]1/C=C/O[C@@]2(C)Oc3c(C)c(O)c4c(=O)c(c5oc6cc(N7CCN(CC(C)C)CC7)cc(O)c6nc-5c4c3C2=O)NC(=O)/C(C)=C\C=C\[C@H](C)[C@H](O)[C@@H](C)[C@@H](O)[C@@H](C)[C@H](OC(C)=O)[C@@H]1C [RIFALAZIL]	
1 (≈ 1.27 µM)	0.004 (≈ 0.00509 µM)	0.06 (≈ 0.0763 µM)	CO[C@H]1/C=C/O[C@@]2(C)Oc3c(C)c(O)c4c(O)c(c5c(nc6cc(C)ccn65)c4c3C2=O)NC(=O)/C(C)=C\C=C\[C@H](C)[C@H](O)[C@@H](C)[C@@H](O)[C@@H](C)[C@H](OC(C)=O)[C@@H]1C [RIFAXIMIN]	

SMILES	MIC (Helicobacter pylori [1]) [µg/mL]	MIC (Clostridioides difficile [2]) [µg/mL]	MIC (Staphylococcus aureus) [µg/mL]	also measured
CO[C@H]1/C=C/O[C@@]2(C)Oc3c(C)c(O)c4c(c3C2=O)C2=NC3(CCN(CC(C)C)CC3)NC2=C(NC(=O)/C(C)=C\C=C\[C@H](C)[C@H](O)[C@@H](C)[C@@H](O)[C@@H](C)[C@H](OC(C)=O)[C@@H]1C)C4=O [RIFABUTIN]	0.001 (≈ 0.00118 µM)	0.0001 (≈ 0.000118 µM)	0.03 (≈ 0.0354 µM)	MIC (Helicobacter pylori [6]): ≤ 0.002 µg/mL; MIC (Helicobacter pylori [7]): 2 µg/mL; MIC (Helicobacter pylori [8]): 16 µg/mL (≈ 18.9 µM); MIC (Helicobacter pylori [9]): 16 µg/mL; MIC (Helicobacter pylori [10]): 16 µg/mL (≈ 18.9 µM); MIC (Helicobacter pylori [11]): 16 µg/mL; MIC (Helicobacter pylori [12]): 16 µg/mL (≈ 18.9 µM); MIC (Helicobacter pylori [13]): 1 µg/mL; MIC (Helicobacter pylori [14]): 16 µg/mL (≈ 18.9 µM); MIC (Helicobacter pylori [15]): 2 µg/mL; MIC (Helicobacter pylori [16]): 16 µg/mL (≈ 18.9 µM)
